Source: PubChem BioAssay
Rows were chosen to be rich in hits. Some 7.1% of all compounds tested hit in one or more screens of this group.
HUVEC prolif 384 – blocks proliferation of human endothelial cells. HUVEC proliferation, CellTiter-Glo luminescence, 72 h; hits give low values. viability, % at 10 µM (by protocol). actives 1.1% (n = 86,000). AID 648;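 active = viability at or below 30%; inactive = viability above 30%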;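 note: 100% = median luminescence of DMSO-only cell control wells on each plate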
H69AR growth 86K – growth inhibitors of human H69AR lung tumor cells. actives 6% (n = 85,000). viability, % at 10 µM. H69AR lung tumor viability, ATP luminescence, 72 h; hits give low values. AID 598;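 active = viability at or below 40%; inactive = viability above 40%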;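 note: multidrug resistant small cell line overexpressing MRP-1 efflux transporter; 100% = mean luminescence of untreated control wells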
HCT116 PTEN-null – PTEN-deleted cell growth suppression; HCT116 PTEN-null viability, CellTiter-Glo, 60 h; hits give low values; actives 1.2% (n = 140,000); viability, % at 10 µM;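 active = viability at or below a set limit, 4 SD under the median of all tested compounds, cut at about 3.7% in these data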;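 note: PTEN knockout HCT116 line with beta catenin targeted HCT116 as companion control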
HCT116 bCat-KO – beta-catenin-lacking colon tumor cell growth suppression | HCT116 beta-catenin knockout viability, CellTiter-Glo, 60 h; hits give low values | viability, % at 10 µM | actives 1.5% (n = 140,000) | AID 818;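 active = viability at or under a set limit, the compound median less 4 SD, cut at about 6% in these data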;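 note: 0% = Hyamine 1622 control at 20 µM and 100% = untreated cell control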
Cav32 inh – blocks human Cav3.2 T-type calcium channel. O95180. Cav3.2-expressing cells, Fluo-4 calcium fluorescence FDSS; hits give low values. B-score at 10 µM. actives 4% (n = 100,000);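 active = single-dose well whose peak fluorescence ratio is a statistical outlier from its plate by either plate-standardised score or position-corrected B-score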
Target sequence (O95180 whole entry, looked up): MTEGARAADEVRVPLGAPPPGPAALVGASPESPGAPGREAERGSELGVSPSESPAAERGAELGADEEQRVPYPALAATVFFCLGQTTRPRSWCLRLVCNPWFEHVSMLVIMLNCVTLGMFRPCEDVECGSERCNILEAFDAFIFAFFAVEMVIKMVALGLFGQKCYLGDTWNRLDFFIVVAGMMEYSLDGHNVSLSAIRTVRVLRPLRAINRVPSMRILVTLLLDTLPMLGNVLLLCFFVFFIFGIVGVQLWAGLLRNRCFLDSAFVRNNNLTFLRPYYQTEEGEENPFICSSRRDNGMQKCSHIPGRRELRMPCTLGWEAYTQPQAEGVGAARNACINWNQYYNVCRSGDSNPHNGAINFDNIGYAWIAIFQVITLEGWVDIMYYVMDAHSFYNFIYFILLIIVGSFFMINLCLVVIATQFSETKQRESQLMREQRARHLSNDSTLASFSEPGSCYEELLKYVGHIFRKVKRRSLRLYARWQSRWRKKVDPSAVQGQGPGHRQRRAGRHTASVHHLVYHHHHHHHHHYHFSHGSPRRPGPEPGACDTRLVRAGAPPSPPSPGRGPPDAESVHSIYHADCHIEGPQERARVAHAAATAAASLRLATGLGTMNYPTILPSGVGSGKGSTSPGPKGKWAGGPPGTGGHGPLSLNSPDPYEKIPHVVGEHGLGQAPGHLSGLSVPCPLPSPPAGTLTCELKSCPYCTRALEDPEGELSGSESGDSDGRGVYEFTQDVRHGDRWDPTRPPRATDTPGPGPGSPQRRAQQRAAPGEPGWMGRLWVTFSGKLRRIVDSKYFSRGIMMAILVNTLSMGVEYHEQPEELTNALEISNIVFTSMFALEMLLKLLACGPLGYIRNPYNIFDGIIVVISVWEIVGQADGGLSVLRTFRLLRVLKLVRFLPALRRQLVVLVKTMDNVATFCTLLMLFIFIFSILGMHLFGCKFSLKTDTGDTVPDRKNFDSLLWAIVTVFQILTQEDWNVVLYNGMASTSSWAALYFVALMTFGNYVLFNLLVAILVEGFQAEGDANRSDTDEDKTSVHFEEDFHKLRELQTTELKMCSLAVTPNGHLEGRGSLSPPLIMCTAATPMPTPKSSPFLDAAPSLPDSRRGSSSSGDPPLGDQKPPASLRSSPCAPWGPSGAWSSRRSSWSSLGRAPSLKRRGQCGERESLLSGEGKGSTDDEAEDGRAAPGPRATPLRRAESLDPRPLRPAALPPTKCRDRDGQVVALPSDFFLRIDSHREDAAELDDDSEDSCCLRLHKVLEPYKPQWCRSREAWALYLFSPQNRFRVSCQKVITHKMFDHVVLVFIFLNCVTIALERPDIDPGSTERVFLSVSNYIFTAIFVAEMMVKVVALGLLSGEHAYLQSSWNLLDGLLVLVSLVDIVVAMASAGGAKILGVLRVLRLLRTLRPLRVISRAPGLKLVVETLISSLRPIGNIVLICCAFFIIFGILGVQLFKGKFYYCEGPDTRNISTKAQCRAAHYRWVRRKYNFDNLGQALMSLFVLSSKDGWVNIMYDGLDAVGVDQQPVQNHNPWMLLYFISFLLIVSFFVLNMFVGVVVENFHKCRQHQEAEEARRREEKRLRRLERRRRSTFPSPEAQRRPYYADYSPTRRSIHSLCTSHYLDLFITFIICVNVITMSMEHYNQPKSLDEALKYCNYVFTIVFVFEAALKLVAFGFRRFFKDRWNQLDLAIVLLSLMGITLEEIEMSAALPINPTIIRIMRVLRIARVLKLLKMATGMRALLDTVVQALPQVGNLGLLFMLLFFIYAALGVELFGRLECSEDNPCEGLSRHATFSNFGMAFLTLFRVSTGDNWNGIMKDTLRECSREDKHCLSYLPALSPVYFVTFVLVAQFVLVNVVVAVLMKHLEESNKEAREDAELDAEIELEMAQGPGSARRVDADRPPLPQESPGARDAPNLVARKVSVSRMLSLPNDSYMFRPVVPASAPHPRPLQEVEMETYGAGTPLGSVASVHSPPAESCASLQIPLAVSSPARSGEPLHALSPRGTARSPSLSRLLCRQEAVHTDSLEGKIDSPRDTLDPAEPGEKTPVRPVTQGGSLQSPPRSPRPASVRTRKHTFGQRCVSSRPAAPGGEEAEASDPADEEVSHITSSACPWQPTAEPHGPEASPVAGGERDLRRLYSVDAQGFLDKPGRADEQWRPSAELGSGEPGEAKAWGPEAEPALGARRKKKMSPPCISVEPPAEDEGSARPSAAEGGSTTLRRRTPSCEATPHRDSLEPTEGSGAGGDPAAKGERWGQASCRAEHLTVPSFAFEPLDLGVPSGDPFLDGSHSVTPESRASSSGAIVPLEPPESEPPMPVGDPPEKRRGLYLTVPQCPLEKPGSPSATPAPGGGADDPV
Fibroblast inh – blocks proliferation of human lung fibroblasts. AID 719. viability, % at 10 µM. actives 1.1% (n = 85,000). LL 47 human lung fibroblast viability, ATP luminescence; hits give low values;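 active = viability at or below 50% in the single dose screen; inactive = viability above 50%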;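 note: compound exposure lasted 72 h before the ATP readout; 100% = median luminescence of untreated cell-only wells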
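test system = LL 47 human lung fibroblasts | amount = 1,150 fibroblasts seeded per well | medium = 15% FBS in IMEM | times = overnight cell rest, 72 h compound treatment at 37 °C | measured by = CellTiter-Glo luminescence measuring cellular ATP | read-out = viability percentage against median untreated-cell control | benchmarks = cell-only wells, no compound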
Numbers without * were called inactive; . = no result given.

SMILES	HUVEC prolif 384	H69AR growth 86K	HCT116 PTEN-null	HCT116 bCat-KO	Cav32 inh	Fibroblast inh
CCOC(=O)c1ccc(NS(=O)(=O)c2c(N)[nH]c(=O)[nH]c2=O)cc1	.	.	.	.	0.12	.
O=C(Nc1ccc(Br)cn1)c1ccc2nccnc2c1	65	34*	.	.	.	88
Cc1cc(C(=O)OC(C(=O)Nc2ccc(C)c(Cl)c2)c2ccccc2)c(C)o1 (stereo not drawn)	.	.	66	79	.	.
CN1Cc2cc(C(=O)c3cc(Cl)cc(CSc4ncccn4)c3O)cnc2NC1=O	52	25*	22	22	-1	51
c1ccc2[nH]c(CSc3nccs3)nc2c1	.	.	98	103	0.56	.
CC(C)COc1nc2ccccc2c(=O)n1OCC(=O)O	.	.	100	81	.	.
CCc1ccc(OCC(=O)Nc2ccc(-c3cc4ccccc4oc3=O)c(OC)c2)cc1	.	.	73	73	.	.
Nc1c(Cl)ncnc1N/N=C/c1ccccn1	.	.	3.4*	2.5*	.	.
Brc1ccc(C2C3=C(Nc4ncnn42)c2ccccc2OC3c2ccncc2)cc1 (stereo not drawn)	72	40	61	69	-4.9*	77
COc1ccc(OC)c(S(=O)(=O)Nc2ccc(O)c3ccccc23)c1	2.3*	1.9*	2.0*	1.8*	-0.73	55
CCCCc1ccc(NC(=S)NCc2cccnc2)cc1	.	.	75	60	.	.
C=CCn1c(SCC(=O)Nc2ncc(Cc3cc(C(F)(F)F)ccc3Cl)s2)nnc1-c1ccncc1	.	.	90	101	-0.27	.
CCN(CC)c1ccc(/C=c2\sc3nnc(-c4ccccc4Cl)n3c2=O)cc1	94	97	90	91	-4.7*	97
Cc1nn2c(Nc3ccc(F)cc3)c3c(nc2c1-c1ccccc1)CCC3	.	.	80	93	.	.
COc1cc(-c2[nH]nc3c2C(c2ccco2)C(C#N)=C(N)O3)cc(OC)c1OC (stereo not drawn)	.	.	75	63	.	.
Cc1ccc2nc(/C(C#N)=C\c3cc(C)n(-c4cccc([N+](=O)[O-])c4)c3C)[nH]c2c1	75	58	51	42	-6.1*	92
Cc1ccc(C(=O)NCc2ccc3c(c2)OCO3)cc1S(=O)(=O)N1CCCCC1	87	85	79	60	-7.4*	100
Cn1c(=N)n(CC(O)c2cccc3ccccc23)c2ccccc21 (stereo not drawn)	88	26*	32	29	.	84
CCCC(=O)c1ccc(N2CCC(C)CC2)c(F)c1	.	.	83	81	.	.
CCCC(=O)NC(C)c1nc2ccccc2n1C(C)C (stereo not drawn)	94	94	108	97	0.039	94
O=C(NC(=S)N(Cc1ccccc1)Cc1ccccc1)c1ccccc1F	.	.	54	40	-6.2*	.
CCN(CC)S(=O)(=O)c1ccc2c(c1)nc(SCC(=O)NC1CC1)n2-c1ccccc1OC	79	80	82	89	-3.4	101
CC1(C)Cc2c(C#N)c(OCC(=O)c3ccc(Cl)cc3)nc(-c3ccco3)c2CO1	60	58	75	86	.	42*
CCCOc1ccccc1C1CC(=O)Nc2cc3c(cc21)OCCO3 (stereo not drawn)	.	.	17	17	.	.
O=C(c1ccco1)N(CC1CCCO1)c1nc(-c2ccccc2)cs1 (stereo not drawn)	90	44	46	25	-3.1*	89
SMILES	HUVEC prolif 384	H69AR growth 86K	HCT116 PTEN-null	HCT116 bCat-KO	Cav32 inh	Fibroblast inh
COc1ccc2c(CC(=O)NCc3ccc4c(c3)OCO4)coc2c1	94	101	96	97	-2.7	103
COc1ccc(CCN2C(=O)CC(NNC(=O)c3ccccc3Br)C2=O)cc1OC (stereo not drawn)	.	.	97	95	.	.
Cc1ccc(CN2CCN(/N=C/c3cccs3)CC2)cc1	.	.	106	93	.	.
COC(=O)C1=C(C(=O)OC)C2(OC1c1ccccc1C)C(=O)c1ccccc1C2=O (stereo not drawn)	101	112	102	97	0.12	108
Cc1cc(C)c2c(=O)n(CC(=O)NCCCN3CCN(c4ccccc4F)CC3)sc2n1	69	0.4*	1.8*	1.7*	.	28*
Cc1ccnc(Sc2ccc([N+](=O)[O-])cc2[N+](=O)[O-])n1	.	.	6	5.2*	0.16	.
C/C(=N\Nc1nc(C)cc(=O)[nH]1)C1CC1	.	.	100	95	.	.
COc1ccc(NS(=O)(=O)c2c(C)cc(C)cc2C)cc1	91	16*	81	74	-6.1*	101
CCn1c(=N)n(CC(=O)C23CC4CC(CC(C4)C2)C3)c2ccccc21	3.4*	29*	65	60	-1	110
Cn1nc(C(=O)Nc2nc3ccccc3[nH]2)c2ccccc2c1=O	.	.	69	77	.	.
O=C(Nc1ccc(Cl)cc1)[C@@H]1[C@@H]2C(=O)N(c3ccc(Cl)cc3Cl)C(=O)[C@@H]2[C@H]2C=CC=NN21	80	95	104	85	-4.7*	94
CCn1c(SCC(=O)Nc2sc3c(c2C#N)CCCC3)nnc1-c1ccncc1	99	0.9*	94	97	0.077	97
C/C(=N\OCC(=O)Nc1c(C)cc(C)cc1C)c1ccc2c(c1)OCCO2	.	.	84	78	.	.
O=C(CN1CCN(S(=O)(=O)c2ccc(Br)cc2)CC1)N/N=C/c1ccco1	.	.	93	80	.	.
CN1CCN(c2ccccc2NC(=O)c2ccc(-c3ccccc3)cc2)CC1	48	33*	28	47	0.6	87
C=CCn1c(SCc2c(C)noc2C)nnc1C1COc2ccccc2O1 (stereo not drawn)	82	94	80	77	-4.9*	86
CC(C)Cc1ccc(C(C)C(=O)OCC(=O)c2c[nH]c3ccccc23)cc1 (stereo not drawn)	84	39*	77	70	-0.56	98
O=C(NOC(=O)c1cc(Br)ccc1Cl)c1cccs1	96	98	82	79	-0.12	98
Cc1cccnc1NC(=O)c1c(O)c2ccccc2n(C)c1=O	115	5.4*	97	89	0.015	94
O=C(CCN1CCC(c2ccccc2)C1)c1cccs1 (stereo not drawn)	.	.	2.8*	16	0.75	.
CCCCCCc1cc2cc(-c3nnc(-c4cc(OC)c(OC)c(OC)c4)o3)c(=O)oc2cc1O	76	2.3*	9	11	-3.2	62
Cc1ccc(-c2noc(CSc3nnnn3C3CCCCC3)n2)cc1	82	86	89	92	-4.6*	97
COc1ccc(C2CC(=O)c3sc(NC(C)=O)nc3C2)cc1 (stereo not drawn)	.	.	95	91	.	.
N#Cc1c(N2CCCC(O)C2)nc(N)c2c(N)nc3c(c12)CC(=O)N3C12CC3CC(CC(C3)C1)C2 (stereo not drawn)	16*	3.3*	18	13	0.53	65
